What all share (assay type): functional, cell-based
The subject of experiment [1] is L5178Y. Nature of the experiment: Cytotoxicity against mouse L5178Y cells by MTT assay. A digest of the protocol:
(§1)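 MTT viability read-out on L5178Y, HeLa and PC12 cells over 0.1-10 µg/mL, with EC50 values given in µg/mL; a positive control was run alongside. Other details follow an earlier protocol.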
In general terms: Formazan colour is commonly taken as a measure of viable cells.

Experiment [2] deals with PC-12. Briefly: Cytotoxicity against rat PC12 cells by MTT assay. A digest of the protocol:
as §1

Experiment [3] relates to HeLa. Briefly: Cytotoxicity against human HeLa cells by MTT assay. A digest of the protocol:
as §1

In experiment [4] the test system is L5178Y. Nature of the experiment: Cytotoxicity against mouse L5178Y cells at 0.1 to 10 ug/ml by MTT assay. A digest of the protocol:
as §1

Experiment [5] concerns PC-12. Briefly: Cytotoxicity against rat PC12 cells at 0.1 to 10 ug/ml by MTT assay. In outline:
as §1

Experiment [6] relates to HeLa. Briefly: Cytotoxicity against human HeLa cells at 0.1 to 10 ug/ml by MTT assay. A digest of the protocol:
as §1

In brackets after ≈: the same amount, converted by molar mass. Activity calls are given as the source filed them. The rule behind the calls is not given here.

Broadly, the EC50 is the concentration needed to bring the measured effect to its halfway point. Lower therefore signals greater potency.

As to `CC1(C)CCC[C@@]2(C)[C@H]1[C@H](OC(=O)/C=C/C=C/C(=O)O)C=C1COC(=O)[C@@]12O`, the EC50 in experiment [1] is 5.3 µg/mL (≈ 13.6 µM); in experiment [2] it was more than 10 µg/mL; in experiment [3] it was more than 10 µg/mL.
As for `CC1=CC(=O)[C@H]2C(C)(C)[C@@H](O)CC[C@]2(C)[C@H]1CO`, the result in experiment [4], in experiment [5] and in experiment [6] was inactive.
In the case of `CC1(C)CCC[C@@]2(C)[C@H]1[C@H](OC(=O)/C=C/C=C/C=O)C=C1COC(=O)[C@@]12O` [USTUSOLATE E], the EC50 in experiment [1] came out at 0.6 µg/mL (≈ 1.6 µM); in experiment [2], 7.2 µg/mL (≈ 19.2 µM); in experiment [3], 5.9 µg/mL (≈ 15.8 µM).
On to `CC(O)C(O)/C=C/C=C/C(=O)O[C@@H]1C=C2COC(=O)[C@]2(O)[C@@]2(C)CCCC(C)(C)[C@H]12` (stereo in doubt; 8), for which the outcome in experiment [4], in experiment [5] and in experiment [6] was inactive.
Consider `CC1=CC(=O)[C@H]2C(C)(C)C[C@H](O)C[C@]2(C)[C@H]1CO`, for which the outcome in experiment [4], in experiment [5] and in experiment [6] was inactive.
On to `CC(O)C(O)/C=C/C=C/C(=O)O[C@@H]1C=C2COC(=O)[C@]2(O)[C@@]2(C)CCCC(C)(C)[C@H]12` (stereo in doubt; 9), for which the outcome in experiment [4], in experiment [5] and in experiment [6] was inactive.
As to `CC1=CC(=O)[C@H]2C(C)(C)[C@@H](O)CC[C@]2(C)[C@@]1(O)CO`, the result in experiment [4], in experiment [5] and in experiment [6] was inactive.
As to `C/C=C/C=C/C=C/C(=O)O[C@@H]1C=C2COC(=O)[C@]2(O)[C@@]2(C)CCCC(C)(C)[C@H]12`, the EC50 is 1.9 µg/mL (≈ 4.92 µM) in experiment [1], more than 10 µg/mL in experiment [2] and 7.5 µg/mL (≈ 19.4 µM) in experiment [3].
Turning to `CC1(C)C[C@H](O)C[C@@]2(C)[C@H]1[C@H](O)C=C1COC(=O)[C@@]12O`, the outcome in experiment [4], in experiment [5] and in experiment [6] was inactive.
Turning to `CC1=CC(=O)[C@H]2C(C)(C)C[C@H](O)C[C@]2(C)[C@@]1(O)CO`, the result in experiment [4], in experiment [5] and in experiment [6] was inactive.
